From ChEMBL document CHEMBL4261586, “Conjugation of a 5-nitrofuran-2-oyl moiety to aminoalkylimidazoles produces non-toxic nitrofurans that are efficacious in vitro and in vivo against multidrug-resistant Mycobacterium tuberculosis” (Eur J Med Chem, 2018)
≈ marks a conversion by molar mass, not a printed value.

Columns and labels:
[1] = test system: Mycobacterium tuberculosis; test: Antimycobacterial activity against Mycobacterium tuberculosis H37Rv after 7 days by resazurin microtitre plate assay; assay type: functional; settings: 168 h
In short: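 REMA in Middlebrook 7H9 with OADC. Three-week culture vortexed with glass beads, adjusted to 1.0 McFarland (about 3×10⁸ bacteria/mL) and diluted 20-fold. Final concentrations 1.6–200 via 2-fold dilutions; growth control plus 1% ([…] diluted) control. 7 days at 35 °C, then 0.01% resazurin for 18 h; fluorescence ex 520/em 590 nm. MIC taken where fluorescence plateaued or matched the 1% control (t-test).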

[2] = test system: Mycobacterium tuberculosis; test: Antitubercular activity against Mycobacterium tuberculosis H37Rv infected in C57BL/6 mouse assessed as tubercular foci index at 20 mg/kg, po administered via gavage over 42 days (excluding weekends) (reference value: 23.6 +/- 0.09); assay type: functional
[3] = test system: Mus musculus; test: Toxicity in C57BL6 mouse assessed as body mass at 700 to 1100 mg/kg, po measured after 14 days (reference value: 22.9 +/- 0.32 g); assay type: organism-based; settings: in vivo, 336 h
In short: (§1)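 Male C57BL6 mice (19.0–22.0 g), quarantined 14 days, 6 per dose group. Single oral gavage of Tween-80 suspension in water at 700–1100 mg/kg in 100 mg/kg steps; controls (7 mice) received 0.01% Tween-80. Lethality, time to death and clinical signs recorded daily for 14 days, then cervical dislocation and necropsy; heart, lung, liver, spleen and left kidney weights expressed relative to body weight. LD50 calculated by formula from dead/total counts.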

[4] = test system: Acinetobacter baumannii; test: Antibacterial activity against Acinetobacter baumannii assessed as diameter of inhibition zone measured after 18 hrs by Kirby-Bauer disk diffusion test; assay type: functional
[5] = test system: Mus musculus; test: Toxicity in C57BL6 mouse assessed as lethality at 1100 mg/kg, po measured daily over 14 days of treatment; assay type: organism-based; settings: in vivo, 336 h; in short: as §1
[6] = test system: Mus musculus; test: Toxicity in C57BL6 mouse assessed as heart mass quotient at 700 to 1100 mg/kg, po measured after 14 days relative to total body weight; assay type: organism-based; settings: in vivo, 336 h; in short: as §1
[7] = test system: Staphylococcus aureus; test: Antibacterial activity against Staphylococcus aureus assessed as diameter of inhibition zone after 18 hrs by Kirby-Bauer disk diffusion test; assay type: functional
[8] = test system: Klebsiella aerogenes; test: Antibacterial activity against Enterobacter aerogenes assessed as diameter of inhibition zone measured after 18 hrs by Kirby-Bauer disk diffusion test; assay type: functional
[9] = test system: Mycobacterium tuberculosis; test: Antitubercular activity against Mycobacterium tuberculosis H37Rv infected in C57BL/6 mouse assessed as colony forming units per lung mass unit at 20 mg/kg, po administered via gavage over 42 days (excluding weekends) (reference value: 169.1 +/- 11.83 x 10^3); assay type: functional
[10] = test system: Pseudomonas aeruginosa; test: Antibacterial activity against Pseudomonas aeruginosa assessed as diameter of inhibition zone measured after 18 hrs by Kirby-Bauer disk diffusion test; assay type: functional
[11] = test system: Mus musculus; test: Toxicity in C57BL6 mouse assessed as liver mass quotient at 700 to 1100 mg/kg, po measured after 14 days relative to total body weight; assay type: organism-based; settings: in vivo, 336 h; in short: as §1
[12] = test system: Klebsiella pneumoniae; test: Antibacterial activity against Klebsiella pneumoniae assessed as diameter of inhibition zone measured after 18 hrs by Kirby-Bauer disk diffusion test; assay type: functional
[13] = test system: Mus musculus; test: Toxicity in C57BL6 mouse assessed as left kidney mass quotient at 700 to 1100 mg/kg, po measured after 14 days relative to total body weight; assay type: organism-based; settings: in vivo, 336 h; in short: as §1
[14] = test system: Mycobacterium tuberculosis; test: Antitubercular activity against Mycobacterium tuberculosis H37Rv infected in C57BL/6 mouse assessed as lung mass index at 20 mg/kg, po administered via gavage over 42 days (excluding weekends) (reference value: 2.28 +/- 0.1); assay type: functional
[15] = test system: Mus musculus; test: Toxicity in C57BL6 mouse assessed as lung mass quotient at 700 to 1100 mg/kg, po measured after 14 days relative to total body weight; assay type: organism-based; settings: in vivo, 336 h; in short: as §1
[16] = test system: Mus musculus; test: Toxicity in C57BL6 mouse assessed as spleen mass quotient at 700 to 1100 mg/kg, po measured after 14 days relative to total body weight; assay type: organism-based; settings: in vivo, 336 h; in short: as §1
[17] = test system: Mus musculus; test: Toxicity in C57BL6 mouse assessed as lethality at 700 mg/kg, po measured daily over 14 days of treatment; assay type: organism-based; settings: in vivo, 336 h; in short: as §1
[18] = (§2) Toxicity in po dosed C57BL6 mouse assessed as lethality measured daily over 14 days of treatment; assay type: organism-based; settings: C57BL6, mouse, in vivo; in short: as §1
[19] = test system: Mus musculus; test: as §2; assay type: organism-based; settings: mouse, in vivo, 336 h; in short: as §1
[20] = test system: Enterococcus faecium; test: Antibacterial activity against Enterococcus faecium assessed as diameter of inhibition zone after 18 hrs by Kirby-Bauer disk diffusion test; assay type: functional
[21] = test system: Mus musculus; test: Toxicity in C57BL6 mouse assessed as brain mass quotient at 700 to 1100 mg/kg, po measured after 14 days relative to total body weight; assay type: organism-based; settings: in vivo, 336 h

## Cc1cnc(C)n1C1CCN(C(=O)c2ccc([N+](=O)[O-])o2)C1 (configuration not stated)
[1]
  MIC: 3.1 µg/mL (≈ 10.2 µM)

## Cc1cnc(CCNC(=O)c2ccc([N+](=O)[O-])o2)n1C1CCCCCCC1
[1]
  MIC: 25 µg/mL (≈ 66.8 µM)

## Cc1cnc(-c2ccccc2)n1CC1CCN(C(=O)c2ccc([N+](=O)[O-])o2)C1 (configuration not stated)
[1]
  MIC: 6.2 µg/mL (≈ 16.3 µM)

## CCCn1c(C)cnc1C1CN(C(=O)c2ccc([N+](=O)[O-])o2)C1
[1]
  MIC: 1.6 µg/mL (≈ 5.03 µM)
[2]
  Activity_index: 2.7
[3]
  Activity: 22.32 g
[4]
  diameter of the inhibition zone (DIZ): 25 mm
[5]
  Activity: Toxic
[6]
  fold change (FC): 0.34
[7]
  diameter of the inhibition zone (DIZ): 15 mm
[8]
  diameter of the inhibition zone (DIZ): 19 mm
[9]
  Activity: 85.9 ×10³ CFU
[10]
  diameter of the inhibition zone (DIZ): 0 mm
[11]
  fold change (FC): 4.49
[12]
  diameter of the inhibition zone (DIZ): 0 mm
[13]
  fold change (FC): 0.39
[14]
  Activity_index: 1.62
[15]
  fold change (FC): 0.48
[16]
  fold change (FC): 0.23
[17]
  Activity: Non-Toxic
[18]
  LD50 at 336 h: 900 mg/kg
[19]
  LD16: 287.5 mg/kg
  LD84: 1037.5 mg/kg
  LD100: 1100 mg/kg
[20]
  diameter of the inhibition zone (DIZ): 0 mm
[21]
  fold change (FC): 1.11

## Cc1cnc(C)n1C1CCCN(C(=O)c2ccc([N+](=O)[O-])o2)C1 (configuration not stated)
[1]
  MIC: 100 µg/mL (≈ 314 µM)

## Cc1cnc(CCNC(=O)c2ccc([N+](=O)[O-])o2)n1C1CCC1
[1]
  MIC: 6.2 µg/mL (≈ 19.5 µM)

## COCCn1c(C)cnc1CC1CCN(C(=O)c2ccc([N+](=O)[O-])o2)CC1
[1]
  MIC: > 100 µg/mL

## Cc1cnc(-c2cccnc2)n1CCC1CCN(C(=O)c2ccc([N+](=O)[O-])o2)CC1
[1]
  MIC: 100 µg/mL (≈ 244 µM)

## Cc1cnc(CC2CCN(C(=O)c3ccc([N+](=O)[O-])o3)C2)n1CC1CC1 (configuration not stated)
[1]
  MIC: 6.2 µg/mL (≈ 17.3 µM)

## Cc1cnc(C2CCCO2)n1CC1CCN(C(=O)c2ccc([N+](=O)[O-])o2)CC1 (configuration not stated)
[1]
  MIC: 50 µg/mL (≈ 129 µM)

## Cc1cnc(Cc2ccccc2)n1CCNC(=O)c1ccc([N+](=O)[O-])o1
[1]
  MIC: 50 µg/mL (≈ 141 µM)

## Cc1cnc(C)n1C1CCN(C(=O)c2ccc([N+](=O)[O-])o2)CC1
[1]
  MIC: > 100 µg/mL

## O=C(O)c1cn(C2CC2)c2cc(N3CCNCC3)c(F)cc2c1=O [CIPROFLOXACIN]
[4]
  diameter of the inhibition zone (DIZ): 31 mm
[7]
  diameter of the inhibition zone (DIZ): 27 mm
[8]
  diameter of the inhibition zone (DIZ): 26 mm
[12]
  diameter of the inhibition zone (DIZ): 26 mm
[20]
  diameter of the inhibition zone (DIZ): 25 mm

## CC[C@@H](CO)NCCN[C@@H](CC)CO [ETHAMBUTOL]
[2]
  Activity_index: 2.65
[9]
  Activity: 85.32 ×10³ CFU
[14]
  Activity_index: 1.61
